Assay results published in ChEMBL document CHEMBL1125396, “Synthesis and in vitro biological profile of all four isomers of the potent muscarinic agonist 3-(3-methyl-1,2,4-oxadiazol-5-yl)-1-azabicyclo[2.2.1]heptane” (J Med Chem, 1992).

Key:
[1] = biological target: T1, Muscarinic acetylcholine receptor (Rattus norvegicus) (UniProt P08482+P08483+P08485+P08911+P10980); experiment: In vitro ability to displace [3H]N-methylscopolamine from the muscarinic receptor in rat cerebral cortical membranes; type: cell membranes
Procedure, shortened: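 Rat (250-300 g) cerebral cortex crude synaptosomal-mitochondrial membranes (sucrose homogenate, 1000g then 17000g spins). [3H]NMS at 0.01–1.0 nM, nonspecific binding with 2 μM atropine; 60 min at 30 °C; GF/B filtration, saline rinses, scintillation counting. Kapp corrected for ligand occupancy; four concentrations in triplicate; geometric mean of ≥3 separate determinations.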

[2] = Ratio of Kapp(NMS)/Kapp(OXO-M)
Procedure, shortened: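 Ratio of Kapp values from displacement of [3H]NMS (0.01–1.0 nM, 60 min, 30 °C) and of [3H]oxotremorine-M (0.2-5 nM, HEPES pH 7.4, 40 min, 30 °C) in rat cortical membranes; 2 μM atropine nonspecific; each Kapp occupancy-corrected geometric mean of ≥3 determinations.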

[3] = biological target: T1, Muscarinic acetylcholine receptor (Rattus norvegicus); experiment: In vitro ability to displace [3H]oxotremorine-M from the muscarinic receptor in rat cerebral cortical membranes; type: cell membranes
Procedure, shortened: (§1)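 Rat cortical P2 membranes washed and resuspended 1/100 (wet w/v) in 20 mM HEPES pH 7.4. [3H]oxotremorine-M at 0.2-5 nM, nonspecific binding with 2 μM atropine; 40 min at 30 °C; filtration on polyethyleneimine-presoaked GF/C filters, saline wash, scintillation counting. Kapp corrected for ligand occupancy; four concentrations in triplicate; geometric mean of ≥3 determinations.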

[4] = biological target: Muscarinic acetylcholine receptor M3 (Cavia porcellus) (UniProt Q8VH26); experiment: In vitro evaluation for the relative maximum against Muscarinic M3 receptor compare to carbachol; type: functional
Procedure, shortened: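 Guinea pig ileum longitudinal muscle-myenteric plexus (male, 300-400 g), 1 g tension, Krebs bicarbonate at 37 °C; isometric tension change measured to peak; maximum response expressed as percentage of that to 1 μM carbachol.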

[5] = biological target: T2, Muscarinic acetylcholine receptor M1 (Rattus norvegicus) (UniProt P08482); experiment: In vitro evaluation for the relative maximum against Muscarinic M1 receptor compare to muscarine; type: functional
T2 sequence (whole entry): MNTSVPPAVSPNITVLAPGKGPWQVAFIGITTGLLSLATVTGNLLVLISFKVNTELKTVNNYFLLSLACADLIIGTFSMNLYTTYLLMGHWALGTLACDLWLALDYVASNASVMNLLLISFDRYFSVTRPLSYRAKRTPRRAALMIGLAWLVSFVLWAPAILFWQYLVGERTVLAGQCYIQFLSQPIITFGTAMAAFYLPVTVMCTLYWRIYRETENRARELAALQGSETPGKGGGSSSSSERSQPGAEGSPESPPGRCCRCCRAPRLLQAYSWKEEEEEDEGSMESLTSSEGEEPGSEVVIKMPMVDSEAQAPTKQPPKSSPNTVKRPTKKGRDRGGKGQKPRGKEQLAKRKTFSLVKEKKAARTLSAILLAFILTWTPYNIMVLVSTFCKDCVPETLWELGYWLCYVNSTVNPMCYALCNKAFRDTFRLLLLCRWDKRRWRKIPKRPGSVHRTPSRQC
Procedure, shortened: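 Maximum depolarizing response determined by raising agonist concentration until plateau, expressed relative to muscarine; responses related to a reference depolarization set at 1.0; ganglia each from a different rat.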

[6] = biological target: T3, Muscarinic acetylcholine receptor M2 (Homo sapiens) (UniProt P08172); experiment: In Vitro evaluation for the relative maximum against Muscarinic M2 receptor compare to carbachol; type: functional; details: Cavia porcellus
T3 sequence (whole entry): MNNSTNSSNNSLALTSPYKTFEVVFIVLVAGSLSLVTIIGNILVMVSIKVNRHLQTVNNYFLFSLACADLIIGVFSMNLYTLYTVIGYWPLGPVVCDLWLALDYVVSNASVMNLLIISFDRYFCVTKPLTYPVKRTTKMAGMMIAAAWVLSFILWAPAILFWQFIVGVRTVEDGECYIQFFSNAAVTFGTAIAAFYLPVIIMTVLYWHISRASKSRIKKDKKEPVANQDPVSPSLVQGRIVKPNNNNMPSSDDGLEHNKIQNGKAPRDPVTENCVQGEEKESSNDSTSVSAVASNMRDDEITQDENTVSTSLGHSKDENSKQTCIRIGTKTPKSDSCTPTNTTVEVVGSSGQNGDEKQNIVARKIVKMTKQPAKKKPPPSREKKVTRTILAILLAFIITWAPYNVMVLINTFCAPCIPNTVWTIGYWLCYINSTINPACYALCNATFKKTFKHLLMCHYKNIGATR
Procedure, shortened: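 Guinea pig paired atria (male, 300-400 g) in Krebs bicarbonate with 22 mM glucose, 1 g tension, electrically paced (3-4 Hz, 2-3 ms); noncumulative dose-response curves to maximum negative chronotropic effect, ≥45 min apart; maximum response expressed relative to that of carbachol.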

[7] = biological target: T4, Muscarinic acetylcholine receptor M1 (Rattus norvegicus, UniProt P08482); experiment: Compound was tested in vitro for depolarizing response on the rat superior cervical ganglion (mediated by Muscarinic M1 receptor; type: functional, tissue-based
T4 sequence (P08482 whole entry): T2 sequence (whole entry)
Procedure, shortened: (§2)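 Responses related to a reference depolarizing response set at 1.0. Agonist concentration raised until response levelled off; EC50 taken as concentration giving half-maximum; at least two determinations, each ganglion from a different rat.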

[8] = biological target: T5, Muscarinic acetylcholine receptor M2 (Homo sapiens, UniProt P08172); experiment: In vitro negative chronotropic effect on electrically driven guinea pig atria(mediated by Muscarinic M2 receptor); type: functional, Cavia porcellus; details: target entry is the homologue from another species
T5 sequence (P08172 whole entry): T3 sequence (whole entry)
Procedure, shortened: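 Paired atria from male guinea pigs (300-400 g) under 1 g tension in Krebs bicarbonate with 22 mM glucose, paced by field stimulation (3-4 Hz, 2-3 ms). After 60 min equilibration, noncumulative dose-response curves for negative chronotropy, each application held to maximum effect; ≥45 min between curves. EC50 from geometric mean of at least two determinations.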

[9] = biological target: Muscarinic acetylcholine receptor M3 (Cavia porcellus, UniProt Q8VH26); experiment: In vitro contraction of guinea pig myenteric plexus preparation (mediated by Muscarinic M3 receptor); type: functional
Procedure, shortened: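 Distal ileum longitudinal muscle-myenteric plexus strips from male guinea pigs (300-400 g) under 1 g tension in 3 mL Krebs bicarbonate, 37 °C, equilibrated ≥60 min. Isometric contraction read for ≥30 s to clear peak, ≥45 min between compounds; responses as % of 1 μM carbachol maximum. EC50 by nonlinear iterative curve fitting; geometric mean of at least four determinations.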

[10] = biological target: T1, Muscarinic acetylcholine receptor (Rattus norvegicus); experiment: In vitro ability to displace muscarinic agonist [3H]oxotremorine-M from high affinity state of the receptor in rat cerebral cortical membranes; type: cell membranes; details: Membrane; procedure, shortened: as §1
[11] = biological target: T4, Muscarinic acetylcholine receptor M1; experiment: Compound was tested in vitro for depolarizing response on the rat superior cervical ganglion (mediated by Muscarinic M1 receptor); type: functional, tissue-based; procedure, shortened: as §2

Muscarinic acetylcholine receptor M3, sequence (Q8VH26 whole entry): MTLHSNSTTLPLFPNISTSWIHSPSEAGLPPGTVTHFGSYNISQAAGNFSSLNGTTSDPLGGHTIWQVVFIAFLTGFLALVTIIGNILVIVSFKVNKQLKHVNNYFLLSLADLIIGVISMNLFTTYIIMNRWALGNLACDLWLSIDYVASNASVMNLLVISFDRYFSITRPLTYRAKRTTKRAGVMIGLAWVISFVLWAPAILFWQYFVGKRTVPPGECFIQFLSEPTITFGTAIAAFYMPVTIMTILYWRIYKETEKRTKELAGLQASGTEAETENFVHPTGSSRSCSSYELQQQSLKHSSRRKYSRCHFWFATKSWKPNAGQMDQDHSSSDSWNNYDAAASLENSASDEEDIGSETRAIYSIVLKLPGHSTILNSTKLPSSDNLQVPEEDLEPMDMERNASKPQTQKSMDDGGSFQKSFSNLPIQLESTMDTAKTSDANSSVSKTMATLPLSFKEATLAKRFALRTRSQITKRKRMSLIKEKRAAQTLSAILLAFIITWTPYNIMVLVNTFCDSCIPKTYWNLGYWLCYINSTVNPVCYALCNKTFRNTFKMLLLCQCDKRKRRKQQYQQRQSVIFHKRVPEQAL
Muscarinic acetylcholine receptor M3 (Cavia porcellus), sequence (Q8VH26 1-587): as the sequence (Q8VH26 whole entry) above

Row | Compound | K app [1] [nM] | Ratio [2] | K app [3] [nM] | RM [4] | RM [5] | RM [6] | EC50 [7] [nM] | EC50 [8] [nM] | EC50 [9] [nM] | K app [10] [nM] | EC50 [11] [nM]
1 | C[N+](C)(C)CCOC(N)=O | 22000 | 4500 | 4.9 | – | – | – | – | – | – | – | –
2 | Cc1noc([C@H]2CN3CC[C@@H]2C3)n1 | 2200 | 1400 | 1.6 | 0.93 | 0.76 | 0.96 | 90 | 19 | 16 | – | –
3 | Cc1noc([C@@H]2CN3CC[C@@H]2C3)n1 | 370 | 1200 | – | 0.97 | 1.16 | 0.94 | – | 3.3 | 2.4 | 0.32 | 7
4 | Cc1noc([C@H]2CN3CC[C@H]2C3)n1 | 32 | 1200 | 0.027 | 0.91 | 0.94 | 0.91 | – | 0.039 | 0.045 | – | 2.4
